Measured values published in article PMC5552226 (EBioMedicine, 2017).

Assays:
[1] = sublingual, male volunteers; ref De Groot et al., 1995; cited from earlier work
Safety and tolerability = type: in vivo, human; conditions: IM 10 IU (17 μg); N = 16
Outline: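 Healthy female volunteers in a single-centre, single-blind, fixed-sequence phase 1 study received a single IM dose of test compound, 10 IU, alongside inhaled dosing sessions. Adverse events and serious adverse events were recorded throughout the study. Spirometry, clinical laboratory tests, vital signs, ECG intervals, physical examination and cardiac telemetry were checked at set post-dose times. Follow-up visit 7–21 days after the last inhaled dose. Data were summarised descriptively.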

[2] = Plasma oxytocin pharmacokinetics, phase 1 single-dose study; type: in vivo, human
[3] = female, human, plasma, im, 10 IU

Row | Molecule | absorption half-life [1] | bioavailability [1] | lag time [1] | AE that led to discontinuation of study drug or withdrawal from the study, number of subjects (Safety and tolerability) | Deaths, number of AEs (Safety and tolerability) | Deaths, number of subjects (Safety and tolerability) | Headache (drug-related), number of AEs (Safety and tolerability) | Led to discontinuation of study drug or withdrawal from the study, number of AEs (Safety and tolerability) | Non-fatal SAEs, number of subjects (Safety and tolerability) | subjects in whom plasma oxytocin remained quantifiable up to 4 h ([2]; IM 10 IU, LLQ 2 pg/mL) | AUC(0–3 h), adjusted geometric mean ([2]; IM 10 IU, plasma, mixed-effect model, PK population) [ng·h/mL] | AUC(0-t) [2, 3] [ng·h/mL] | Cmax [2, 3] [ng/mL] | half-life [2, 3] [min] | level at 0.5 h [2, 3] [ng/mL] | tmax [2, 3] [min] | tmax ([2]; following IM administration (10 IU), plasma)
1 | oxytocin [sublingual oxytocin] | long absorption half-life | poor bioavailability | long lag time | – | – | – | – | – | – | – | – | – | – | – | – | – | –
2 | CC[C@H](C)[C@@H]1NC(=O)[C@H](Cc2ccc(O)cc2)NC(=O)[C@@H](N)CSSC[C@@H](C(=O)N2CCC[C@H]2C(=O)N[C@@H](CC(C)C)C(=O)NCC(N)=O)NC(=O)[C@H](CC(N)=O)NC(=O)[C@H](CCC(N)=O)NC1=O [IM oxytocin, oxytocin] | – | – | – | 0 | 0 | 0 | 1 | 0 | 0 | 5/16 | 0.12761 | 0.12 | 0.19 | 38.4 | 0.0822 | 10.2 | ~ 10 min
